# Assays:
# Mus musculus [1] = assay: Weight change on day 7 in L1210 Lymphoid Leukemia in mice at a dose of 9 mg/kg/day (b.i.d. x10); type: functional
# How it was run: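 L1210 ascitic leukemia was implanted i.p. (10⁵ cells, day 0) in male B6D2F1J mice of 20–25 g, 5 per group. Dosing was b.i.d.×10, except that on days 5 and 6 a single double-dose injection was given. The % weight change was recorded at day 7.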
# Mus musculus [2] = assay: Toxicity in mice after 10-24 days at a dose of 15 mg/kg/day; value is 21/9; type: functional
# Mus musculus [3] = assay: Weight change on day 7 in L1210 Lymphoid Leukemia in mice at a dose of 4 mg/kg/day (qdx9); type: functional
# How it was run: (§1)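 Male B6D2F1J mice (20–25 g) were inoculated i.p. with 10⁵ L1210 ascites cells on day 0 and randomized into groups of 5. Drug in water at pH 7.5–8.0 was given i.p. daily for 9 days (qd×9) from day 1. Animals were weighed after 7 days, and the % body-weight change was recorded under a standard NCI protocol.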
# Mus musculus [4] = assay: Toxicity in mice after 12-22 days at a dose of 60 mg/kg/day; value is 21/9; type: functional
# Mus musculus [5] = assay: Toxicity in mice after 17-19 days at a dose of 40 mg/kg/day; value is 18/9; type: functional
# Mus musculus [6] = assay: Weight change on day 7 in L1210 Lymphoid Leukemia in mice at a dose of 2 mg/kg/day (qdx9); type: functional
# How it was run: (§2)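 Male B6D2F₁J mice (20–25 g) bearing ip L1210 ascites (10⁵ cells, day 0) were used, 5 per group. Drug was given ip in water at pH 7.5–8.0 from day 1 on q2d×5, qd×9 or b.i.d.×10 schedules. Animals were weighed after 7 days and percent weight change recorded.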
# Mus musculus [7] = assay: Toxicity in mice after 16-18 days at a dose of 9 mg/kg/day; value is 17/9; type: functional
# [8] = target: T1, Dihydrofolate reductase (Mus musculus) (UniProt P00375); assay: Binding affinity to Dihydrofolate reductase of L1210 cell line using [H]MTX as radioligand; type: cell-based
# T1 sequence (whole entry): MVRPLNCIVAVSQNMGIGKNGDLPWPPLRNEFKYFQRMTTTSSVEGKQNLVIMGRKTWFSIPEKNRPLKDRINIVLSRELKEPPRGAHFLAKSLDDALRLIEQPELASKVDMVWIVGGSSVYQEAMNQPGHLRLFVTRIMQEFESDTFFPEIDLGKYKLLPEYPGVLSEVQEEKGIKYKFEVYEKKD
# How it was run: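 Competitive [³H]MTX binding to dihydrofolate reductase from L1210 leukemia. Ascites cells from tumor-bearing mice were washed and lysed before use. The assay ran at 37 °C in 0.1 M potassium phosphate, pH 6.8. ID₅₀ was read as inhibition of radioligand binding, with MTX included in each experiment.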
# Mus musculus [9] = assay: Toxicity in mice after 12-19 days at a dose of 8 mg/kg/day; value is 12/8.5; type: functional
# Mus musculus [10] = species: Mus musculus; assay: Percentage increase in life span after 12-19 days; type: functional
# How it was run: (§3)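 Male B6D2F1J mice (20–25 g), randomized after i.p. inoculation with 10^5 L1210 ascitic leukemia cells on day 0. Drug in water, pH 7.5–8.0, given i.p. on a q2d×5, qd×9 (from day 1) or b.i.d.×10 schedule; 5 mice per group. %ILS = [(T/C) − 1]100 from median survival days of treated versus control mice. Range is survival days.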
# Mus musculus [11] = assay: Weight change on day 7 in L1210 Lymphoid Leukemia in mice at a dose of 20 mg/kg/day (qdx9); type: functional; how it was run: as §2
# Mus musculus [12] = assay: Toxicity in mice after 12-20 days at a dose of 40 mg/kg/day; value is 14/9; type: functional
# Mus musculus [13] = assay: Weight change on day 7 in L1210 Lymphoid Leukemia in mice at a dose of 8 mg/kg/day (qdx9); type: functional; how it was run: as §1
# Mus musculus [14] = species: Mus musculus; assay: Percentage increase in life span after 8-17 days; type: functional; how it was run: as §3
# Mus musculus [15] = species: Mus musculus; assay: Percentage increase in life span after 16-18 days; type: functional; how it was run: as §3
# Mus musculus [16] = species: Mus musculus; assay: Percentage increase in life span after 9-24 days; type: functional; how it was run: as §3
# Mus musculus [17] = assay: Weight change on day 7 in L1210 Lymphoid Leukemia in mice at a dose of 60 mg/kg/day (qdx9); type: functional; how it was run: as §1
# Mus musculus [18] = species: Mus musculus; assay: (§4) Percentage increase in life span after 12-20 days; type: functional; how it was run: as §3
# Mus musculus [19] = assay: Toxicity in mice after 9-24 days at a dose of 12 mg/kg/day; value is 18/9; type: functional
# Mus musculus [20] = assay: Toxicity in mice after 8-17 days at a dose of 4 mg/kg/day; value is 11/8.5; type: functional
# [21] = target: Dihydrofolate reductase (Lactobacillus casei) (UniProt P00381); settings: Lacticaseibacillus casei
# Dihydrofolate reductase (Lactobacillus casei), sequence (P00381 whole entry): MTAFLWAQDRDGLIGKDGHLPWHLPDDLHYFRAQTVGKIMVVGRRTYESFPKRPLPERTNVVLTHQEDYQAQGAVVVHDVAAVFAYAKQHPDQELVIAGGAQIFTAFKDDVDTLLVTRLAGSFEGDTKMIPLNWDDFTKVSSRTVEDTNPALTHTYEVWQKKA
# Mus musculus [22] = assay: Toxicity in mice after 9-11 days at a dose of 2 mg/kg/day; value is 10/8.5; type: functional
# Mus musculus [23] = assay: Toxicity in mice after 12-16 days at a dose of 20 mg/kg/day; value is 14/9; type: functional
# L1210 = assay: cytotoxicity against L1210 cells; type: functional; settings: Mus musculus, read-out: ID50 (the source's name)
# [24] = system: Carboxypeptidase G1 (Pseudomonas); assay: Tested for substrate activity of compound for Carboxypeptidase G1
# Mus musculus [25] = species: Mus musculus; assay: Percentage increase in life span after 17-19 days; type: functional; how it was run: as §3
# Mus musculus [26] = assay: Weight change on day 7 in L1210 Lymphoid Leukemia in mice at a dose of 40 mg/kg/day (qdx9); type: functional; how it was run: as §1
# Mus musculus [27] = assay: Weight change on day 7 in L1210 Lymphoid Leukemia in mice at a dose of 12 mg/kg/day (b.i.d. x10); type: functional; how it was run: as §2
# Mus musculus [28] = assay: Toxicity in mice after 12-20 days at a dose of 20 mg/kg/day; value is 13/9; type: functional
# Mus musculus [29] = species: Mus musculus; assay: Percentage increase in life span after 12-22 days; type: functional; how it was run: as §3
# Mus musculus [30] = species: Mus musculus; assay: Percentage increase in life span after 10-24 days; type: functional; how it was run: as §3
# [31] = Tested for substrate activity of compound for Carboxypeptidase G1; set-up: species or system Mus musculus
# How it was run: (§5)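 Cleavage by carboxypeptidase G₁ was followed as the A320 change on release of the pteroate. Conditions were 37 °C in 0.05 M potassium phosphate, pH 6.7, with 100 μM ZnSO₄. Enzyme was diluted in 1% BSA to give ΔA320 of 0.02–0.2/min. Km and Vmax came from Lineweaver-Burk plots. Ki came from competitive runs varying analogue against fixed MTX, or vice versa.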
# Mus musculus [32] = species: Mus musculus; assay: Percentage increase in life span after 12-16 days; type: functional; how it was run: as §3
# Mus musculus [33] = species: Mus musculus; assay: as §4; type: functional; how it was run: as §3; remark: listed apart in the source
# [34] = target: T1, Dihydrofolate reductase (Mus musculus); assay: Binding affinity to Dihydrofolate reductase of L1210/R71 using spectrophotometric assay
# How it was run: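 The enzyme was isolated from MTX-resistant L1210/R71 cultured cells and purified on MTX-agarose. The assay measured ΔA340 at 22 °C in 0.1 M Tris, pH 7.0, with 62 nM enzyme. Enzyme was preincubated 2 min with inhibitor and NADPH, and dihydrofolate was then added to start the reaction. ID₅₀ determined.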
# [35] = Tested for substrate activity of compound for Carboxypeptidase G1 (exp 2); how it was run: as §5
# Mus musculus [36] = species: Mus musculus; assay: Percentage increase in life span after 9-11 days; type: functional; how it was run: as §3
# [37] = target: T1, Dihydrofolate reductase (Mus musculus)
# Mus musculus [38] = assay: Weight change on day 7 in L1210 Lymphoid Leukemia in mice at a dose of 15 mg/kg/day (b.i.d. x10); type: functional; how it was run: as §2
# [39] = target: Dihydrofolate reductase (Lactobacillus casei) (UniProt P00381); settings: Lacticaseibacillus casei; remark: listed apart in the source
structure (smiles),measurement,setting,value
CN(Cc1cnc2nc(N)nc(N)c2n1)c1ccc(C(=O)NC(CCCC(=O)O)C(=O)O)cc1 (stereo unspecified),Weight change,Mus musculus [1],-3%
same,T/C,Mus musculus [2],21
same,Weight change,Mus musculus [3],7%
same,T/C,Mus musculus [4],21
same,T/C,Mus musculus [5],18
same,Weight change,Mus musculus [6],10%
same,T/C,Mus musculus [7],17
same,ID50,[8],1.4 nM
same,T/C,Mus musculus [9],12
same,ILS,Mus musculus [10],41%
same,Weight change,Mus musculus [11],7%
same,T/C,Mus musculus [12],14
same,Weight change,Mus musculus [13],2%
same,ILS,Mus musculus [14],29%
same,ILS,Mus musculus [15],89%
same,ILS,Mus musculus [16],100%
same,Weight change,Mus musculus [17],-6%
same,ILS,Mus musculus [18],55%
same,T/C,Mus musculus [19],18
same,T/C,Mus musculus [20],11
same,ID50,[21],6.9 nM
same,T/C,Mus musculus [22],10
same,T/C,Mus musculus [23],14
same,IC50,L1210,30 nM
same,Km,[24],196 µM
same,Vmax,[24],0.124 min⁻¹
same,ILS,Mus musculus [25],100%
same,Weight change,Mus musculus [26],2%
same,Weight change,Mus musculus [27],-3%
same,T/C,Mus musculus [28],13
same,ILS,Mus musculus [29],133%
same,ILS,Mus musculus [30],133%
same,Ki,[31],2770 nM
same,ILS,Mus musculus [32],56%
same,ILS,Mus musculus [33],44%
same,ID50,[34],39 nM
same,Ki,[35],3220 nM
same,ILS,Mus musculus [36],18%
same,ID50,[37],6.7 nM
same,Weight change,Mus musculus [38],-7%
same,ID50,[39],12 nM

# — ChEMBL document CHEMBL1122411 (J Med Chem, 1983)
